Reference: ChEMBL document CHEMBL4477193, “The Natural Product Essramycin and Three of Its Isomers Are Devoid of Antibacterial Activity” (J Nat Prod, 2016)
Active and inactive are the calls of the source.

Legend:
Type in all cases: functional, organism-based
[1] = system: Klebsiella pneumoniae; assay: Antibacterial activity against Klebsiella pneumoniae ATCC 700603 up to 128 ug/ml after 16 to 20 hrs by broth microdilution assay
Summary of the method: (§1)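 MIC testing across a concentration series whose top concentration was 128 μg/mL. The E. faecium strain is NCTC 7171 (ATCC 19734). The testing method follows an earlier report.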

[2] = system: Pseudomonas aeruginosa; assay: Antibacterial activity against Pseudomonas aeruginosa ATCC 27853 up to 128 ug/ml after 16 to 20 hrs by broth microdilution assay; summary of the method: as §1
[3] = system: Acinetobacter baumannii; assay: Antibacterial activity against Acinetobacter baumannii ATCC 17961 up to 128 ug/ml after 16 to 20 hrs by broth microdilution assay; summary of the method: as §1
[4] = system: Escherichia coli; assay: Antibacterial activity against Escherichia coli ATCC 25922 up to 128 ug/ml after 16 to 20 hrs by broth microdilution assay; summary of the method: as §1
[5] = system: Staphylococcus aureus; assay: Antibacterial activity against Staphylococcus aureus ATCC 29213 up to 128 ug/ml after 16 to 20 hrs by broth microdilution assay; summary of the method: as §1
[6] = system: Klebsiella aerogenes; assay: Antibacterial activity against Enterobacter aerogenes ATCC 35029 up to 128 ug/ml after 16 to 20 hrs by broth microdilution assay; summary of the method: as §1
[7] = system: Enterococcus faecium; assay: Antibacterial activity against Enterococcus faecium ATCC 19734 up to 128 ug/ml after 16 to 20 hrs by broth microdilution assay; summary of the method: as §1

Measured: Activity

Cc1cc(=O)[nH]c2nc(CC(=O)c3ccccc3)nn12
inactive: all assays above

Cc1cc(=O)n2nc(CC(=O)c3ccccc3)nc2[nH]1
inactive: all assays above

Cc1cc(=O)n2c(CC(=O)c3ccccc3)nnc2[nH]1
inactive: all assays above

Cc1cc(=O)[nH]c2nnc(CC(=O)c3ccccc3)n12
inactive: all assays above
